Test results published in ChEMBL document CHEMBL1157015, “New isatin derivatives with antioxidant activity” (Eur J Med Chem, 2010).
Calls of active or inactive are those of the source. The rule behind the calls is not given here.

Assays:
Format in all cases: functional
[1] = Antioxidant activity against hydroperoxyl radical assessed as resorcinol equivalent by Briggs-Rauscher method
Procedure, shortened: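 Briggs–Rauscher oscillating reaction run at acidic pH (ca. 2), using resorcinol as standard. Activity is expressed relative to resorcinol from the inhibitory phase of the oscillations.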

[2] = Antioxidant activity against ABTS radical assessed as trolox equivalent by TEAC assay
Procedure, shortened: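 TEAC assay run at pH 7.4 against the ABTS radical cation. Trolox served as standard, with activity expressed relative to it.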

[3] = Antioxidant activity against hydroperoxyl radical assessed as inhibition time at 1.48 uM by Briggs-Rauscher method
Procedure, shortened: (§1)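 Briggs–Rauscher oscillating reaction run under acidic conditions (pH ca. 2). Read-out is the inhibitory phase induced in the oscillations.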

[4] = Antioxidant activity against hydroperoxyl radical assessed as inhibition time at 2.97 uM by Briggs-Rauscher method; procedure, shortened: as §1
[5] = Antioxidant activity against hydroperoxyl radical assessed as inhibition time at 3.34 uM by Briggs-Rauscher method; procedure, shortened: as §1
[6] = Antioxidant activity against hydroperoxyl radical assessed as inhibition time at 3.71 uM by Briggs-Rauscher method; procedure, shortened: as §1
[7] = Antioxidant activity against hydroperoxyl radical assessed as inhibition time at 2.25 uM by Briggs-Rauscher method; procedure, shortened: as §1

Row | SMILES | Activity [1] | Activity [2] | TIME [3] | TIME [4] | TIME [5] | TIME [6] | TIME [7]
1 | COc1ccc(OC)c(NC(=O)C(=O)c2ccccc2NC(C)=O)c1 | inactive | inactive |  |  |  |  | 
2 | COc1cc(C2(c3cc(OC)c(N)cc3OC)C(=O)Nc3ccccc32)c(OC)cc1N | 1.28 µM | 1.4 mM | 0.154 h | 0.24 h | 0.269 h | 0.296 h | 0.216 h
